Source: ChEMBL document CHEMBL1125493, “HIV-1 neutralization and tumor cell proliferation inhibition in vitro by simplified analogues of pyrido[4,3,2-mn]thiazolo[5,4-b]acridine marine alkaloids” (J Med Chem, 1992)

How the values were obtained:
[1] = tested on: Human immunodeficiency virus 1; test: Inhibitory effect (100 uM) against HIV-1 in human peripheral blood monocyte cells(PBMC) (EC50 ->34.5 ug/mL); type: functional
[2] = tested on: Human immunodeficiency virus 1; test: Inhibitory effect against HIV-1 induced cytopathic effects(HIV-1 neutralization) in MT-4 lymphocytes at a concentration of 100 ug/mL (0.2900 uM/mL).; type: functional
Method in brief: (§1)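 HIV-1 Molt IIIB (~2 × 10^4 TCID50 in 100 μL) preincubated 1 h at 37 °C with a single compound dose, then added to MT-4 cells (5 × 10^5 cells/well, 1 mL). Cultured at 37 °C, 5% CO2. Viable cells counted by trypan blue exclusion on days 4 and 7. Triplicates; % viable cells. Controls: infected cells (positive), uninfected cells (negative).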

MT4 [3] = test: Cytotoxic effect in cultured MT-4 lymphocytes at a concentration of 2 ug/mL (0.0060 uM/mL).; type: functional, Homo sapiens
Method in brief: (§2)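 MT-4 cells at 5 × 10^4 cells/well, 1 mL total, cultured with compound diluted in RPMI 1640 with 10% FBS, 10 mM HEPES, penicillin/streptomycin and 2 mM glutamine, at 37 °C under 5% CO2. Viability was scored by trypan blue exclusion on days 4 and 7, in triplicate, as % viable cells.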

MT4 [4] = test: Cytotoxic effect in cultured MT-4 lymphocytes at a concentration of 100 ug/mL (0.2900 uM/mL).; type: functional, Homo sapiens; method in brief: as §2
MT4 [5] = test: Cytotoxic effect in cultured MT-4 lymphocytes at a concentration of 10 ug/mL (0.0290 uM/mL).; type: functional, Homo sapiens; method in brief: as §2
MT4 [6] = test: Protection of MT-4 lymphocytes by the compound against HIV-1 infectivity in vitro at a concentration of 50 ug/mL (0.150 uM/mL); type: functional, Homo sapiens
Method in brief: (§3)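 Virus (HIV-1 Molt IIIB, ~2 × 10^4 TCID50) preincubated with compound 1 h at 37 °C, 5% CO2. Then added to MT-4 cells (5 × 10^5 cells/well) and cultured at 37 °C. Trypan blue viability counts taken on days 4 and 7, triplicate at each concentration. Controls were infected and uninfected cells. Reported as % viable (surviving) MT-4 cells.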

[7] = Calu3 lung tumor cell proliferation inhibition by the compound in vitro at a concentration of 0.6 uM.; type: functional, Homo sapiens
Method in brief: (§4)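 Tumor cells grown in RPMI-1640 in 1% agar with 5% fetal bovine serum, exposed to the specified concentrations for 1 week. Viability was assessed against a control given distilled water in place of drug. 5-Fluorouracil served as the positive cytotoxic standard. Results are reported as concentration-dependent cell survival.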

[8] = tested on: Human immunodeficiency virus 1; test: Inhibitory effect against HIV-1 induced cytopathic effects(HIV-1 neutralization) in MT-4 lymphocytes at a concentration of 100 ug/mL (0.3000 uM/mL).; type: functional; method in brief: as §1
COLO 320DM [9] = test: COLO 320DM colon tumor cell proliferation inhibition by the compound in vitro at a concentration of 0.6 uM.; type: functional, Homo sapiens; method in brief: as §4
[10] = Calu3 lung tumor cell proliferation inhibition by the compound in vitro at a concentration of 6.0 uM.; type: functional, Homo sapiens; method in brief: as §4
[11] = Calu3 lung tumor cell proliferation inhibition by the compound in vitro at a concentration of 60 uM.; type: functional, Homo sapiens; method in brief: as §4
[12] = tested on: Human immunodeficiency virus 1; test: Percent inhibition of HIV-1 binding to H-9 cells at a concentration of 100(ug/mL).; type: functional
Method in brief: (§5)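 HIV-1 Molt IIIB (50 μL) incubated overnight with compound at 100 μg/mL, then with uninfected H-9 cells 2 h at 37 °C. Washed; stained with HIV-positive human serum (1:100) then FITC anti-human IgG (1:10), 30 min at 4 °C each. Formaldehyde-fixed (0.5%) and analysed by flow cytometry for % virus bound and % binding inhibition.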

MCF7 [13] = test: […] breast tumor cell proliferation inhibition by the compound in vitro at a concentration of 60 uM.; type: functional, Homo sapiens
Method in brief: (§6)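 Breast tumor cells treated with specified compound concentrations in RPMI-1640 in 1% agar with 5% FBS for 1 week. Viability compared with a control given distilled water in place of drug; 5-fluorouracil as standard cytotoxic drug. Reported as concentration-dependent cell survival.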

[14] = tested on: Human immunodeficiency virus 1; test: Inactivation of HIV-MN strain in MT-4 lymphocytes in vitro at a concentration of 100 ug/mL (0.30 uM/mL).; type: functional
Method in brief: (§7)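 Compound (50 μL) was mixed with 50 μL of HIV-1 Molt IIIB or HIV-MN inoculum in RPMI 1640 for 1 h at room temperature. The mixture was added to 5 × 10^4 MT-4 cells and kept 7 days at 37 °C, 5% CO2. MTT (5.0 mg/mL) was added for 4 h, the reaction was stopped with 0.04 N HCl/2-propanol, and OD was read at 570 nm. % inactivation was calculated from OD relative to uninfected cells and untreated virus, mean of three.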

MT4 [15] = test: Cytotoxic effect in cultured MT-4 lymphocytes at a concentration of 100 ug/mL (0.3000 uM/mL).; type: functional, Homo sapiens; method in brief: as §2
MCF7 [16] = test: […] breast tumor cell proliferation inhibition by the compound in vitro at a concentration of 0.6 uM.; type: functional, Homo sapiens; method in brief: as §6
[17] = tested on: Human immunodeficiency virus 1; test: Percent HIV-1 bound to H-9 cells at a concentration of 100(ug/mL).; type: functional; method in brief: as §5
MCF7 [18] = test: […] breast tumor cell proliferation inhibition by the compound in vitro at a concentration of 6.0 uM.; type: functional, Homo sapiens; method in brief: as §6
COLO 320DM [19] = test: COLO 320DM colon tumor cell proliferation inhibition by the compound in vitro at a concentration of 60 uM.; type: functional, Homo sapiens; method in brief: as §4
[20] = tested on: Human immunodeficiency virus 1; test: Inactivation of HIV-MoltIIIB strain in MT-4 lymphocytes in vitro at a concentration of 200 ug/mL (0.60 uM/mL).; type: functional; method in brief: as §7
[21] = tested on: Human immunodeficiency virus 1; test: Protection of MT-4 lymphocytes by the compound against HIV-1 infectivity in vitro at a concentration of 100 ug/mL (0.30 uM/mL); type: functional; method in brief: as §3
[22] = tested on: Human immunodeficiency virus 1; test: Inactivation of HIV-MN strain in MT-4 lymphocytes in vitro at a concentration of 200 ug/mL (0.60 uM/mL).; type: functional; method in brief: as §7
MT4 [23] = test: Protection of MT-4 lymphocytes by the compound against HIV-1 infectivity in vitro at a concentration of 12.5 ug/mL (0.038 uM/mL); type: functional, Homo sapiens; method in brief: as §3
[24] = tested on: Human immunodeficiency virus 1; test: Inactivation of HIV-MN strain in MT-4 lymphocytes in vitro at a concentration of 400 ug/mL (1.20 uM/mL).; type: functional; method in brief: as §7
MT4 [25] = test: Protection of MT-4 lymphocytes by the compound against HIV-1 infectivity in vitro at a concentration of 25 ug/mL (0.075 uM/mL); type: functional, Homo sapiens; method in brief: as §3
[26] = tested on: Human immunodeficiency virus 1; test: Protection of MT-4 lymphocytes by the compound against HIV-1 infectivity in vitro at a concentration of 200 ug/mL (0.60 uM/mL); type: functional; method in brief: as §3
[27] = tested on: Human immunodeficiency virus 1; test: Inactivation of HIV-MoltIIIB strain in MT-4 lymphocytes in vitro at a concentration of 100 ug/mL (0.30 uM/mL).; type: functional; method in brief: as §7
COLO 320DM [28] = test: COLO 320DM colon tumor cell proliferation inhibition by the compound in vitro at a concentration of 6.0 uM.; type: functional, Homo sapiens; method in brief: as §4
[29] = tested on: Human immunodeficiency virus 1; test: Inhibitory effect (100 uM) against HIV-1 in human peripheral blood monocyte cells(PBMC) (EC50 ->32.5 ug/mL); type: functional
MT4 [30] = test: Cytotoxic effect in cultured MT-4 lymphocytes at a concentration of 10 ug/mL (0.0300 uM/mL).; type: functional, Homo sapiens; method in brief: as §2
[31] = tested on: Human immunodeficiency virus 1; test: Protection of MT-4 lymphocytes by the compound against HIV-1 infectivity in vitro at a concentration of 400 ug/mL (1.20 uM/mL); type: functional; method in brief: as §3
[32] = tested on: Human immunodeficiency virus 1; test: Inactivation of HIV-MoltIIIB strain in MT-4 lymphocytes in vitro at a concentration of 400 ug/mL (1.2u M/mL).; type: functional; method in brief: as §7
MT4 [33] = test: Cytotoxic effect in cultured MT-4 lymphocytes at a concentration of 2 ug/mL (0.0080 uM/mL).; type: functional, Homo sapiens; method in brief: as §2

In the case of `Nc1nc2cc3c(O)c4ccccc4nc3cc2[nH]1`, the Inhibition [1] is reported as 33%, the Viability [2] is reported as 12.5% and the Viability (MT4 [3]) is reported as 90%. The Viability (MT4 [4]) was 81.5% and the Viability (MT4 [5]) was 88.8%.
With `O=C([O-])CSc1ccc2c(c1)c(=O)c1ccccc1n2C1CC1.[Na+]` the Survival (MT4 [6]) was 89.2%, the Viability [7] was 104% and the Viability [8] was 83.7%. The Viability (COLO 320DM [9]) was 107%, the Viability [10] was 73% and the Viability [11] was 44%. The Inhibition [12] was 13.8%, the Viability (MCF7 [13]) was 44% and the Inactivation [14] was 11.3%. It also gave a Viability (MT4 [15]) of 100%, a Viability (MCF7 [16]) of 91% and a Bound [17] of 28.7%. It also gave a Viability (MT4 [3]) of 96.6%, a Viability (MCF7 [18]) of 86% and a Viability (COLO 320DM [19]) of 87%. The Inactivation [20] was 23.5%, the Survival [21] was 83.7% and the Inactivation [22] was 10%. It also gave a Survival (MT4 [23]) of 77.3%, an Inactivation [24] of 11.6% and a Survival (MT4 [25]) of 85.5%. It also gave a Survival [26] of 81.3%, an Inactivation [27] of 3.9% and a Viability (COLO 320DM [28]) of 108%. It also gave an Inhibition [29] of 29%, a Viability (MT4 [30]) of 96% and a Survival [31] of 86%. The Inactivation [32] was 23.3%.
Molecule `Cc1nc2cc3nc4ccccc4cc3cc2s1.Cl` has a Viability (MT4 [33]) of 85%.
